Experimental data published in publication PMC8273888 (Journal of Medicinal Chemistry, 2021).
Read-outs that look alike come from different tables or passages of the source.

Experiments:
VIM-2 = VIM-2 (Escherichia coli, UniProt Q5U7L7); conditions: cited from earlier work
IMP family = conditions: cited from earlier work
NDM-1 [1] = molecular target: T1, NDM-1 (Klebsiella pneumoniae, UniProt C7C422); assay: Enzyme inhibition assay with nitrocefin as chromogenic substrate; assay type: biochemical
Method in brief: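 Recombinant NDM-1 (6 nM) in 50 mM HEPES pH 7.2 with 1 μM ZnSO₄ and 0.01% Triton X-100 was preincubated with a range of test compound concentrations for 15–60 min at 25 °C. Nitrocefin (10 μM, ∼2 × K_M) was then added and A492 was read at once over 30 cycles. For time 0, enzyme was added last. IC50 came from initial velocities, in three independent replicates.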

E. coli (NDM-1) = assay: Synergy assay: MIC of meropenem in combination with test compound; assay type: cell-based
IMP-1 [2] = molecular target: T2, IMP-1 (Serratia marcescens, UniProt P52699); conditions: cited from earlier work
NDM-1 [3] = molecular target: T1, NDM-1; conditions: read-out: IC50 NDM-1; cited from earlier work
VIM-1 = conditions: cited from earlier work
K. pneumoniae (IMP-28) = assay: Synergy assay: MIC of meropenem in combination with test compound; assay type: cell-based
IMP-1 [4] = molecular target: T2, IMP-1; assay: Enzyme inhibition assay with nitrocefin as chromogenic substrate; assay type: biochemical; conditions: for decrease of activity against IMP-1 relative to 8: from IC50 data of Table 2
IMP-28 = IMP-28 (Klebsiella oxytoca, UniProt G4WB26); assay: as above; assay type: biochemical; conditions: for decrease of activity against IMP-28 relative to 8: from IC50 data of Table 2
E. coli (VIM-2) = assay: Synergy assay: MIC of meropenem in combination with test compound; assay type: cell-based
E. cloacae (IMP-1) = assay: as above; assay type: cell-based
[5] = test compound 0 μg/mL (meropenem alone, baseline)
[6] = mean ± SD, nitrocefin substrate

T2 sequence (P52699 19-246, looked up, species assumed): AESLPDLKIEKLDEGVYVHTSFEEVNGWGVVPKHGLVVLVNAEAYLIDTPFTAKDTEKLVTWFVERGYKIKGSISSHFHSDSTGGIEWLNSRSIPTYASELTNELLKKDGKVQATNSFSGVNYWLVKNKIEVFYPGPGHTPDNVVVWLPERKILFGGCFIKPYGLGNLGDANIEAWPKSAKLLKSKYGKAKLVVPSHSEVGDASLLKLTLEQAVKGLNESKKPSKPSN
T1 sequence (C7C422 29-270, looked up, species assumed): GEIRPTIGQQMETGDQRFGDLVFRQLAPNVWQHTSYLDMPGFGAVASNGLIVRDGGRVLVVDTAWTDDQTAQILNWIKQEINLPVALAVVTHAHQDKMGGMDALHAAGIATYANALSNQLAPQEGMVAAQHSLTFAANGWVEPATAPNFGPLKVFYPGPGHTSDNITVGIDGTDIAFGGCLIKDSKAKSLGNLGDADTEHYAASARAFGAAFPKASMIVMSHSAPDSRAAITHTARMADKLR
Chain of IMP-28 (G4WB26 20-246): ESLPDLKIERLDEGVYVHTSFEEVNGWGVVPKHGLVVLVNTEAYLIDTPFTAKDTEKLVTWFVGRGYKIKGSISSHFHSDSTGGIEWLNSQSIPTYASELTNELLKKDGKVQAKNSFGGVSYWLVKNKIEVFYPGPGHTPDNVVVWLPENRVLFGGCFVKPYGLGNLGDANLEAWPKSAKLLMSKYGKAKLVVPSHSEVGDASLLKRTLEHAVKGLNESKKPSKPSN

With `NCCN[C@H]1CC[C@H](CC(=O)N[C@H]2Cc3cccc(C(=O)O)c3OB2O)CC1` [taniborbactam] as the compound, how does the “IC50 VIM-2” value (VIM-2) read?
The value was “sub-micromolar”.

And the “inhibition of the IMP family” value (IMP family)?
Its value is “weak inhibition”.

With `O=C(Cc1ccccc1)N[C@@H]1C(=O)N2C(C(=O)O)=C(CSCCc3ccccc3)CS[C@H]12` [Compound 12] as the compound, how does the IC50 (NDM-1 [1]) read?
The IC50 was > 100 µM.

And the “meropenem MIC” value (E. coli (NDM-1); [5])?
The value was 64 µg/mL.

What does the source list for `O=C(O)c1ncsc1NS(=O)(=O)c1cccnc1` [ANT431]?
inhibitory activity against IMP-1 (IMP-1 [2]): remain resistant; IC50 (NDM-1 [3]): 2670 nM; inhibitory activity against VIM-1 (VIM-1): remain resistant

What does the source list for `O=C(Cc1ccccc1)N[C@@H]1C(=O)N2C(C(=O)O)=C(CS[C@H](Cc3ccccc3)C(=O)O)CS[C@H]12` [Compound 9]?
Fold reduction of MIC (meropenem) (K. pneumoniae (IMP-28); test compound 32 μg/mL): ≥ 64 fold; Fold reduction of MIC (meropenem) (K. pneumoniae (IMP-28); test compound 64 μg/mL): ≥ 64 fold; Fold reduction of MIC (meropenem) (K. pneumoniae (IMP-28); test compound 128 μg/mL): ≥ 64 fold; potency relative to diastereomer 10 against IMP-1 (IMP-1 [4]; more potent than 10): ca. 10 fold; potency relative to diastereomer 10 against IMP-28 (IMP-28; more potent than 10): ~30 fold

Which “meropenem MIC” value (K. pneumoniae (IMP-28); test compound 64 μg/mL) does the source give for `O=C(O)c1cccc(C(=O)O)n1` [DPA, Dipicolinic acid, reference compound] here?
Its value is ≤ 0.031 µg/mL.

And the “meropenem MIC” value (K. pneumoniae (IMP-28); test compound 128 μg/mL)?
Its value is ≤ 0.031 µg/mL.

What about the “meropenem MIC” value (E. coli (VIM-2); [5]) of the same compound?
The value was 4 µg/mL.

And the “meropenem MIC” value (E. coli (VIM-2); test compound 32 μg/mL)?
The value was ≤ 0.063 µg/mL.

And the “meropenem MIC” value (E. coli (VIM-2); test compound 64 μg/mL)?
The value was ≤ 0.063 µg/mL.

And the “meropenem MIC” value (E. coli (VIM-2); test compound 128 μg/mL)?
The value was ≤ 0.063 µg/mL.

And the “meropenem MIC” value (E. coli (NDM-1); test compound 128 μg/mL)?
The value was ≤ 0.5 µg/mL.

Which “Fold reduction of MIC (meropenem)” value (K. pneumoniae (IMP-28); test compound 32 μg/mL) does the source give for `O=C(Cc1ccccc1)N[C@@H]1C(=O)N2C(C(=O)O)=C(CSC(C(=O)O)c3ccccc3)CS[C@H]12` (stereo partly drawn) [Compound 8] here?
Its value is ≥ 64 fold.

What about the “Fold reduction of MIC (meropenem)” value (K. pneumoniae (IMP-28); test compound 64 μg/mL) of the same compound?
The value was ≥ 64 fold.

And the “Fold reduction of MIC (meropenem)” value (K. pneumoniae (IMP-28); test compound 128 μg/mL)?
The value was ≥ 64 fold.

Which “Fold reduction of MIC (meropenem)” value (E. coli (VIM-2); test compound 32 μg/mL) does the source give for `O=C(Cc1ccccc1)N[C@@H]1C(=O)N2C(C(=O)O)=C(CSCc3ccccc3)CS[C@H]12` [Compound 11] here?
The value was 2 (2) fold.

And the “meropenem MIC” value (E. coli (VIM-2); test compound 32 μg/mL)?
The value was 2 (2) μg/mL.

What about the “Fold reduction of MIC (meropenem)” value (E. coli (VIM-2); test compound 64 μg/mL) of the same compound?
Its value is 2 (2) fold.

What about the “meropenem MIC” value (E. coli (VIM-2); test compound 64 μg/mL) of the same compound?
The value was 2 (2) μg/mL.

What about the “meropenem MIC” value (E. cloacae (IMP-1); [5]) of the same compound?
The value was 32 µg/mL.

And the IC50 (NDM-1 [1])?
Its IC50 is > 100 µM.

What about the “decrease of activity against IMP-1 relative to 8” value (IMP-1 [4]) of the same compound?
The value was “ca. 100 fold”.

And the “meropenem MIC” value (E. coli (NDM-1); [5])?
Its value is 32 µg/mL.

What about the “decrease of activity against IMP-28 relative to 8” value (IMP-28) of the same compound?
Its value is “ca. 100 fold”.

With `CC1=C(C(=O)O)N2C(=O)[C@@H](NC(=O)Cc3ccccc3)[C@H]2SC1` [Compound 15] as the compound, how does the “Fold reduction of MIC (meropenem)” value (E. coli (VIM-2); test compound 32 μg/mL) read?
The value was 2 (2) fold.

What about the “meropenem MIC” value (E. coli (VIM-2); test compound 32 μg/mL) of the same compound?
The value was 2 (2) μg/mL.

What about the “Fold reduction of MIC (meropenem)” value (E. coli (VIM-2); test compound 64 μg/mL) of the same compound?
The value was 2 (2) fold.

And the “meropenem MIC” value (E. coli (VIM-2); test compound 64 μg/mL)?
The value was 2 (2) μg/mL.

What about the IC50 (NDM-1 [1]) of the same compound?
The IC50 was > 100 µM.

What about the IC50 (IMP-1 [4]) of the same compound?
The IC50 was > 100 µM.

What about the “decrease of activity against IMP-1 relative to 8” value (IMP-1 [4]) of the same compound?
Its value is “ca. 100 fold”.

What about the “meropenem MIC” value (E. coli (NDM-1); [5]) of the same compound?
Its value is 32 µg/mL.

What about the “decrease of activity against IMP-28 relative to 8” value (IMP-28) of the same compound?
Its value is “ca. 100 fold”.

With `O=C(Cc1ccccc1)N[C@@H]1C(=O)N2C(C(=O)O)=C(CSCC(=O)c3ccccc3)CS[C@H]12` [Compound 6] as the compound, how does the “Fold reduction of MIC (meropenem)” value (E. cloacae (IMP-1); test compound 128 μg/mL) read?
The value was 4 (4) fold.

What about the “meropenem MIC” value (E. cloacae (IMP-1); test compound 128 μg/mL) of the same compound?
Its value is 4 (4) μg/mL.

And the “meropenem MIC” value (E. coli (NDM-1); [5])?
Its value is 32 µg/mL.

Which results are given for `O=C(Cc1ccccc1)N[C@H](C(=O)O)[C@@H]1N=C(C(=O)O)C(CSC(C(=O)O)c2ccccc2)CS1` (stereo partly drawn) [Compound 8H]?
IC50 IMP-1 (IMP-1 [4]; [6]): sub-micromolar; IC50 IMP-28 (IMP-28; [6]): sub-micromolar

For `O=C(Cc1ccccc1)N[C@@H]1C(=O)N2C(C(=O)O)=C(CS[C@@H](Cc3ccccc3)C(=O)O)CS[C@H]12` [Compound 10], which “Fold reduction of MIC (meropenem)” value (E. cloacae (IMP-1); test compound 128 μg/mL) is on record?
The value was 4 (4) fold.

And the “meropenem MIC” value (E. cloacae (IMP-1); test compound 128 μg/mL)?
The value was 4 (4) μg/mL.

Which results are given for `O=C(O)CSCC1=C(C(=O)O)N2C(=O)[C@@H](NC(=O)Cc3ccccc3)[C@H]2SC1` [Compound 13]?
Fold reduction of MIC (meropenem) (E. coli (VIM-2); test compound 32 μg/mL): 2 (2) fold; meropenem MIC (E. coli (VIM-2); test compound 32 μg/mL): 2 (2) μg/mL; Fold reduction of MIC (meropenem) (E. coli (VIM-2); test compound 64 μg/mL): 2 (2) fold; meropenem MIC (E. coli (VIM-2); test compound 64 μg/mL): 2 (2) μg/mL; Fold reduction of MIC (meropenem) (E. cloacae (IMP-1); test compound 128 μg/mL): 4 (4) fold; meropenem MIC (E. cloacae (IMP-1); test compound 128 μg/mL): 4 (4) μg/mL; IC50 (IMP-1 [4]): > 100 µM; decrease of activity against IMP-1 relative to 8 (IMP-1 [4]): ca. 100 fold; meropenem MIC (E. coli (NDM-1); [5]): 32 µg/mL; decrease of activity against IMP-28 relative to 8 (IMP-28): ca. 100 fold
